Experimental data from ChEMBL document CHEMBL1137637, “Quinuclidine derivatives as potential antiparasitics” (Antimicrob Agents Chemother, 2007).
Converted amounts (≈) assume the structure as drawn.

What was measured:
Leishmania amazonensis [1] = test: Inhibition of sterol biosynthesis in Leishmania mexicana amazonensis promastigotes assessed as reduction in endogenous 5-dehydro episterol level at 0.3 uM after 96 hrs by gas-liquid chromatography; format: functional; parameters: scale not given: the % may be the effect or the level left
Procedure, shortened: (§1)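 Promastigotes grown in liver infusion-tryptose medium with lactalbumin and 10% fetal calf serum at 26°C, static; drug added at 0.5 × 10⁷ to 1 × 10⁷ cells/ml and cells exposed for 96 h. Total lipids extracted; neutral lipids separated from polar lipids by silicic acid column chromatography; free sterols quantified by capillary gas-liquid chromatography and mass spectrometry as mass % of total sterols.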

Leishmania amazonensis [2] = test: Inhibition of sterol biosynthesis in Leishmania mexicana amazonensis promastigotes assessed as reduction in exogenous cholesterol level at 0.3 uM after 96 hrs by gas-liquid chromatography; format: functional; parameters: scale not given: the % may be the effect or the level left; procedure, shortened: as §1
Leishmania amazonensis [3] = test: Inhibition of sterol biosynthesis in Leishmania mexicana amazonensis promastigotes assessed as reduction in endogenous episterol level at 0.1 uM after 96 hrs by gas-liquid chromatography; format: functional; parameters: scale not given: the % may be the effect or the level left
Procedure, shortened: (§2)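 L. mexicana promastigotes exposed to compound for 96 h. Total lipids extracted and neutral sterols separated from polar lipids by silicic acid column chromatography. Sterols analysed by TLC and by quantitative capillary gas-liquid chromatography with mass spectrometry. Composition expressed as mass % of free sterols, compared with untreated control.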

Leishmania amazonensis [4] = test: Inhibition of sterol biosynthesis in Leishmania mexicana amazonensis promastigotes assessed as reduction in endogenous 5-dehydro episterol level at 0.1 uM after 96 hrs by gas-liquid chromatography; format: functional; parameters: scale not given: the % may be the effect or the level left; procedure, shortened: as §2
Leishmania amazonensis [5] = test: Inhibition of sterol biosynthesis in Leishmania mexicana amazonensis promastigotes assessed as reduction in exogenous cholesterol level at 0.1 uM after 96 hrs by gas-liquid chromatography; format: functional; parameters: scale not given: the % may be the effect or the level left; procedure, shortened: as §2
[6] = biological target: T1, Farnesyltransferase, putative (Leishmania major, UniProt Q4Q5W4); test: Inhibition of Leishmania major recombinant squalene synthase expressed in Escherichia coli by liquid scintillation counter
T1 sequence (Q4Q5W4 whole entry): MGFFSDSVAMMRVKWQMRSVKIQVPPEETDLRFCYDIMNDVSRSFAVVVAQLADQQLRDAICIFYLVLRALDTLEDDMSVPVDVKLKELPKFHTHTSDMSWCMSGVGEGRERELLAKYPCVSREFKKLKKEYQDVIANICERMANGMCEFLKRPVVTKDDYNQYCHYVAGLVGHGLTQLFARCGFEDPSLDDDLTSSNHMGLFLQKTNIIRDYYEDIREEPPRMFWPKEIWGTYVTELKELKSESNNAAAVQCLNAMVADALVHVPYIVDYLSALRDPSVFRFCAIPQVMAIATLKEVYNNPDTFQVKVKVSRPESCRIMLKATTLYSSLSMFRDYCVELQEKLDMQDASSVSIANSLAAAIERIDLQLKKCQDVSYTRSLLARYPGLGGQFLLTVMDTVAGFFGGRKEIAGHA
Procedure, shortened: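 Soluble E. coli extract expressing L. major SQS truncated by 16 N-terminal and 40 C-terminal residues. Buffer: 50 mM phosphate pH 7.4, 20 mM MgCl2, 5 mM CHAPS, 1% Tween 80, 10 mM DTT, BSA, 0.25 mM NADPH, and a glucose-6-phosphate/G6PDH regenerating system. Substrate 0.5 μM radiolabelled farnesyl pyrophosphate. Squalene band counted by scintillation. IC50 from hyperbolic plot of five concentrations in duplicate, usually run twice.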

Squalene synthase = biological target: T2, Squalene synthase (Homo sapiens, UniProt P37268); test: Inhibition of human recombinant squalene synthase expressed in Escherichia coli BL21(DE3 pLysS) by liquid scintillation counter
T2 sequence (P37268 whole entry): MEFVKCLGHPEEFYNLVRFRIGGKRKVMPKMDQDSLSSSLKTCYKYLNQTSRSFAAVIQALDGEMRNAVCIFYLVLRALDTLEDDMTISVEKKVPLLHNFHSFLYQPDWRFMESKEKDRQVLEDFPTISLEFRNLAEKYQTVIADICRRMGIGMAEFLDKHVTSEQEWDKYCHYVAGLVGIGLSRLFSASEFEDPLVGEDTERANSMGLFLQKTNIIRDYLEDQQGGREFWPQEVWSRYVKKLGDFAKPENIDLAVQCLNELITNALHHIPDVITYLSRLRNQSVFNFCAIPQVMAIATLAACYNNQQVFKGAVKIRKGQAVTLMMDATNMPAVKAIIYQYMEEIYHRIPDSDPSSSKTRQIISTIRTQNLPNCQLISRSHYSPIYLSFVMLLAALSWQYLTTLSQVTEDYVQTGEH
Procedure, shortened: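 Human SQS in extracts of E. coli BL21(DE3 pLysS) carrying pHSS16, assayed under the same conditions as the L. major enzyme. Buffer: phosphate pH 7.4, MgCl2, CHAPS, Tween 80, DTT, BSA, and NADPH with a regenerating system. Substrate 0.5 μM radiolabelled farnesyl pyrophosphate. Squalene band radioactivity counted by scintillation.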

Leishmania amazonensis [7] = test: Antileishmanial activity against Leishmania mexicana amazonensis promastigotes by trypan blue exclusion method; format: functional, organism-based
Procedure, shortened: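 L. mexicana amazonensis promastigotes cultured in liver infusion-tryptose medium with lactalbumin and 10% FCS at 26°C, unagitated. Cultures started at 2 × 10⁶ cells/ml and drug added at 0.5–1 × 10⁷ cells/ml. Density counted by electronic particle counter and hemocytometer. Viability by trypan blue exclusion. Triplicate growth experiments.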

Leishmania donovani = test: Antileishmanial activity against Leishmania donovani MHOM/ET/67/L82 axenic amastigotes after 72 hrs by resazurin assay; format: functional, organism-based; conditions: MHOM/ET/67/L82, 72 h
Procedure, shortened: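 L. donovani MHOM/ET/67/L82 amastigotes grown axenically at 37°C in synthetic minimal medium at pH 5.4 with 10% heat-inactivated FBS under 5% CO2. 1 × 10⁵ amastigotes per well with seven threefold dilutions, 30 to 0.041 μg/ml. After 72 h, resazurin added for 2–4 h more. Fluorescence read at ex 536/em 588 nm. IC50 taken from sigmoidal curve. Run in duplicate, with an independent repeat for actives.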

L6 = test: Cytotoxicity against rat L6 cells after 72 hrs by resazurin assay; format: cell-based; conditions: L6, 72 h
Procedure, shortened: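 L-6 cells seeded at 4 × 10⁴ cells/ml in RPMI 1640 with 10% FBS and 2 mM L-glutamine. After 24 h, medium replaced with serial drug dilution and incubated for 72 h at 37°C in 5% CO2. Resazurin added for 2–4 h, fluorescence read at ex 536/em 588 nm. IC50 from sigmoidal curve. Duplicate, with an independent repeat for actives.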

Trypanosoma cruzi = test: Antitrypanosomal activity against trypomastigotes of Trypanosoma cruzi Tulahuen C2C4 containing lacZ gene in rat L6 cells after 4 days by chlorophenol red-beta-D-galactopyranoside/Nonidet assay; format: functional, organism-based; conditions: Tulahuen C2C4, L6, 96 h
Procedure, shortened: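 L-6 rat myoblasts seeded at 2,000 cells/well in RPMI 1640 with 10% FBS and 2 mM L-glutamine. After 24 h, 5,000 T. cruzi Tulahuen C2C4 lacZ trypomastigotes added with serial drug dilution. Incubated at 37°C in 5% CO2 for 4 days. CPRG/Nonidet substrate added and colour read at 540 nm after 2–4 h. IC50 from sigmoidal curve. Duplicate determinations.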

[8] = system: Trypanosoma brucei rhodesiense; test: Trypanocidal activity against Trypanosoma brucei rhodesiense STIB 900 bloodstream form after 72 hrs by resazurin assay; format: functional, organism-based; conditions: STIB 900, 72 h
Procedure, shortened: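 T. b. rhodesiense STIB 900 bloodstream forms in MEM with 2-mercaptoethanol and 15% heat-inactivated horse serum, with serial drug dilutions. Incubated 72 h at 37°C in 5% CO2. Resazurin added for 2–4 h more, fluorescence read at ex 536/em 588 nm. IC50 from sigmoidal curve. Duplicate, with an independent repeat for actives.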

Plasmodium falciparum = test: Antiplasmodial activity after 48 hrs against chloroquine and pyrimethamine-resistant Plasmodium falciparum K1 in human erythrocytes by [3H]hypoxanthine uptake; format: functional, organism-based
Procedure, shortened: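 P. falciparum K1 in human red cells in RPMI 1640 with 5% Albumax, exposed to serial drug dilutions. Incubated 48 h at 37°C under reduced oxygen, then 0.5 μCi [³H]hypoxanthine per well for 24 h more. Cells harvested onto glass-fibre filters and counted by scintillation. Result expressed as % of untreated control, with IC50 from sigmoidal curve. Duplicate, plus an independent repeat for actives.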

Leishmania amazonensis [9] = test: Inhibition of sterol biosynthesis in Leishmania mexicana amazonensis promastigotes assessed as reduction in endogenous episterol level at 0.3 uM after 96 hrs by gas-liquid chromatography; format: functional; parameters: scale not given: the % may be the effect or the level left; procedure, shortened: as §1
Leishmania amazonensis [10] = test: Inhibition of sterol biosynthesis in Leishmania mexicana amazonensis promastigotes assessed as reduction in exogenous cholesterol level at 3 uM after 96 hrs by gas-liquid chromatography; format: functional; parameters: scale not given: the % may be the effect or the level left; procedure, shortened: as §2
Leishmania amazonensis [11] = test: Inhibition of sterol biosynthesis in Leishmania mexicana amazonensis promastigotes assessed as reduction in endogenous 5-dehydro episterol level at 3 uM after 96 hrs by gas-liquid chromatography; format: functional; parameters: scale not given: the % may be the effect or the level left; procedure, shortened: as §2
Leishmania amazonensis [12] = test: Inhibition of sterol biosynthesis in Leishmania mexicana amazonensis promastigotes assessed as reduction in endogenous episterol level at 3 uM after 96 hrs by gas-liquid chromatography; format: functional; parameters: scale not given: the % may be the effect or the level left; procedure, shortened: as §2
Leishmania amazonensis [13] = test: Inhibition of sterol biosynthesis in Leishmania mexicana amazonensis promastigotes assessed as reduction in exogenous cholesterol level at 10 uM after 96 hrs by gas-liquid chromatography; format: functional; parameters: scale not given: the % may be the effect or the level left; procedure, shortened: as §2
Leishmania amazonensis [14] = test: Inhibition of sterol biosynthesis in Leishmania mexicana amazonensis promastigotes assessed as reduction in endogenous 5-dehydro episterol level at 10 uM after 96 hrs by gas-liquid chromatography; format: functional; parameters: scale not given: the % may be the effect or the level left; procedure, shortened: as §2
Leishmania amazonensis [15] = test: Inhibition of sterol biosynthesis in Leishmania mexicana amazonensis promastigotes assessed as reduction in endogenous episterol level at 10 uM after 96 hrs by gas-liquid chromatography; format: functional; parameters: scale not given: the % may be the effect or the level left; procedure, shortened: as §2
Leishmania amazonensis [16] = test: Inhibition of sterol biosynthesis in Leishmania mexicana amazonensis promastigotes assessed as reduction in endogenous cholesta-5,7,24-trien-3beta-ol level at 3 uM after 96 hrs by gas-liquid chromatography; format: functional; parameters: scale not given: the % may be the effect or the level left; procedure, shortened: as §2
Leishmania amazonensis [17] = test: Inhibition of sterol biosynthesis in Leishmania mexicana amazonensis promastigotes assessed as reduction in endogenous cholesta-5,7,24-trien-3beta-ol level at 1 uM after 96 hrs by gas-liquid chromatography; format: functional; parameters: scale not given: the % may be the effect or the level left; procedure, shortened: as §2
Leishmania amazonensis [18] = test: Inhibition of sterol biosynthesis in Leishmania mexicana amazonensis promastigotes assessed as reduction in exogenous cholesterol level at 1 uM after 96 hrs by gas-liquid chromatography; format: functional; parameters: scale not given: the % may be the effect or the level left; procedure, shortened: as §2
Leishmania amazonensis [19] = test: Inhibition of sterol biosynthesis in Leishmania mexicana amazonensis promastigotes assessed as reduction in endogenous 5-dehydro episterol level at 1 uM after 96 hrs by gas-liquid chromatography; format: functional; parameters: scale not given: the % may be the effect or the level left; procedure, shortened: as §2
Leishmania amazonensis [20] = test: Inhibition of sterol biosynthesis in Leishmania mexicana amazonensis promastigotes assessed as reduction in endogenous episterol level at 1 uM after 96 hrs by gas-liquid chromatography; format: functional; parameters: scale not given: the % may be the effect or the level left; procedure, shortened: as §2
Leishmania amazonensis [21] = test: Inhibition of sterol biosynthesis in Leishmania mexicana amazonensis promastigotes assessed as reduction in endogenous cholesta-7,24-dien-3beta-ol level at 1 uM after 96 hrs by gas-liquid chromatography; format: functional; parameters: scale not given: the % may be the effect or the level left; procedure, shortened: as §2
Leishmania amazonensis [22] = test: Inhibition of sterol biosynthesis in Leishmania mexicana amazonensis promastigotes assessed as reduction in endogenous cholesta-7,24-dien-3beta-ol level at 3 uM after 96 hrs by gas-liquid chromatography; format: functional; parameters: scale not given: the % may be the effect or the level left; procedure, shortened: as §2

## C1=C(c2ccc(OCc3ccccc3)cc2)C2CCN1CC2
Leishmania amazonensis [1]
  Activity: 24.2%
Leishmania amazonensis [2]
  Activity: 52.9%
Leishmania amazonensis [3]
  Activity: 15.4%
Leishmania amazonensis [4]
  Activity: 53%
Leishmania amazonensis [5]
  Activity: 31.6%
[6]
  IC50: 0.1 µM
Squalene synthase
  IC50: 0.25 µM
Leishmania amazonensis [7]
  MIC: 0.3 µM (≈ 0.0874 µg/mL)
Leishmania donovani
  IC50: 1.1 µM
L6
  IC50: 47.2 µM
Trypanosoma cruzi
  IC50: 3.1 µM
[8]
  IC50: 1.1 µM
Plasmodium falciparum
  IC50: 4.8 µM
Leishmania amazonensis [9]
  Activity: 22.9%

## CCOC(=O)Cc1ccc(C#CC2(O)CN3CCC2CC3)cc1 (stereo unspecified)
[6]
  IC50: 0.97 µM
Squalene synthase
  IC50: 0.66 µM
Leishmania amazonensis [7]
  MIC: 10 µM (≈ 3.13 µg/mL)
Leishmania amazonensis [10]
  Activity: 28.4%
Leishmania amazonensis [11]
  Activity: 48.6%
Leishmania amazonensis [12]
  Activity: 23%
Leishmania donovani
  IC50: 17.3 µM
L6
  IC50: > 287 µM
Trypanosoma cruzi
  IC50: 25.6 µM
[8]
  IC50: 258 µM
Plasmodium falciparum
  IC50: 10 µM
Leishmania amazonensis [13]
  Activity: 62.3%
Leishmania amazonensis [14]
  Activity: 18.9%
Leishmania amazonensis [15]
  Activity: 18.8%

## OC[C@@H]1CC2CCN1C[C@@H]2C#Cc1ccc(-c2ccccc2)cc1 (stereo partly specified)
[6]
  IC50: > 1 µM
Leishmania amazonensis [7]
  MIC: 3 µM (≈ 0.952 µg/mL)
Leishmania amazonensis [16]
  Activity: 24.8%
Leishmania amazonensis [17]
  Activity: 41.7%
Leishmania amazonensis [18]
  Activity: 10.3%
Leishmania amazonensis [19]
  Activity: 36.4%
Leishmania amazonensis [20]
  Activity: 4.4%
Leishmania amazonensis [10]
  Activity: 25.2%
Leishmania amazonensis [11]
  Activity: 33.7%
Leishmania amazonensis [12]
  Activity: 9.3%
Leishmania donovani
  IC50: 18.5 µM
L6
  IC50: 10.7 µM
Trypanosoma cruzi
  IC50: 5.6 µM
[8]
  IC50: 1.2 µM
Plasmodium falciparum
  IC50: 0.6 µM
Leishmania amazonensis [21]
  Activity: 7.2%
Leishmania amazonensis [22]
  Activity: 7%
Leishmania amazonensis [13]
  Activity: >99%
